Test results: ChEMBL document CHEMBL1150127, “Microbial and chemical transformation studies of the bioactive marine sesquiterpenes (S)-(+)-curcuphenol and -curcudiol isolated from a deep reef collection of the Jamaican sponge Didiscus oxeata” (J Nat Prod, 2002)
≈ marks a conversion by molar mass, not a printed value. Calls of active or inactive are those of the source. No cut-off for these calls is given here.

Legend:
[1] = test system: Mycobacterium tuberculosis; assay: Antituberculosis activity against Mycobacterium tuberculosis; type: functional, organism-based
Hepatitis B virus = assay: Antiviral activity against Hepatitis B virus replication in human HepG2(2.2.15) cells; type: functional, organism-based
In short: (§1)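 Run in cultures of 2.2.15 cells. Inhibition of HBV replication reported as EC50 and EC90, and cytotoxicity in the same cells as CC50, all in µg/mL. A selectivity index was taken from cytotoxic and antiviral concentrations.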

[2] = Cytotoxicity against human HepG2(2.2.15) cells; type: cell-based; in short: as §1
Plasmodium falciparum [3] = assay: Antimalarial activity against Plasmodium falciparum W2; type: functional
Plasmodium falciparum [4] = assay: Antimalarial activity against Plasmodium falciparum D6; type: functional
Candida albicans = assay: Antifungal activity against Candida albicans; type: functional
Cryptococcus neoformans = assay: Antifungal activity against Cryptococcus neoformans; type: functional
Staphylococcus aureus [5] = assay: Antibacterial activity against Staphylococcus aureus; type: functional
Staphylococcus aureus [6] = assay: Antibacterial activity against methicillin-resistant Staphylococcus aureus; type: functional

Q: With `Cc1ccc([C@@H](C)CCC[C@H](C)CO)c(O)c1` as the compound, how does the Activity [1] read?
A: inactive

Q: With `C/C(=C\CC[C@H](C)c1ccc(CO)cc1O)CO` as the compound, how does the Activity [1] read?
A: inactive

Q: Which Activity [1] does the source give for `CC(C)=CCC[C@H](C)c1ccc(C)cc1OC(=O)c1ccncc1` here?
A: inactive

Q: For `Cc1ccc([C@@H](C)CC[C@H](O)C(C)(C)O)c(O)c1`, which Activity [1] is on record?
A: inactive

Q: Which Activity [1] does the source give for `Cc1ccc([C@@H](C)CCCC(C)C(=O)O)c(O)c1` (some centres not stated) here?
A: inactive

Q: For `CC(C)=CCC[C@H](C)c1cc([N+](=O)[O-])c(C)cc1O`, which Activity [1] is on record?
A: inactive

Q: What about the EC50 (Hepatitis B virus) of the same compound?
A: 61 µg/mL (≈ 232 µM)

Q: And the EC90 (Hepatitis B virus)?
A: 203 µg/mL (≈ 771 µM)

Q: And the CC50 [2]?
A: 39 µg/mL (≈ 148 µM)

Q: Which Activity [1] does the source give for `CC(C)=CCC[C@H](C)c1ccc(CO)cc1O` here?
A: inactive

Q: And the MIC (Plasmodium falciparum [3])?
A: 2.9 µg/mL (≈ 12.4 µM)

Q: What about the MIC (Plasmodium falciparum [4]) of the same compound?
A: 3.8 µg/mL (≈ 16.2 µM)

Q: With `CC(C)=CCC[C@H](C)c1ccc(C)c([N+](=O)[O-])c1O` as the compound, how does the Activity [1] read?
A: inactive

Q: With `C/C(C=O)=C\CC[C@H](C)c1ccc(CO)cc1O` as the compound, how does the Activity [1] read?
A: inactive

Q: For `C/C(=C\CC[C@H](C)c1ccc(C)cc1O)CO`, which Activity [1] is on record?
A: inactive

Q: Which Activity [1] does the source give for `Cc1ccc([C@@H](C)CCC[C@@H](C)C(=O)O)c(O)c1` here?
A: inactive

Q: For `Cc1ccc([C@@H](C)CC[C@@H](O)C(C)(C)O)c(O)c1`, which Activity [1] is on record?
A: inactive

Q: With `Cc1ccc([C@@H](C)CCC(=O)O)c(O)c1` as the compound, how does the Activity [1] read?
A: inactive

Q: What does the source list for `CC(C)=CCC[C@H](C)c1ccc(C)cc1O`?
A: MFC (Candida albicans): 12.5 µg/mL (≈ 57.3 µM); MIC (Candida albicans): 7.5 µg/mL (≈ 34.4 µM); Activity [1]: inactive; MFC (Cryptococcus neoformans): 12.5 µg/mL (≈ 57.3 µM); MIC (Cryptococcus neoformans): 7.5 µg/mL (≈ 34.4 µM); MBC (Staphylococcus aureus [5]): 12.5 µg/mL (≈ 57.3 µM); MIC (Staphylococcus aureus [5]): 7.5 µg/mL (≈ 34.4 µM); MIC (Plasmodium falciparum [3]): 1.8 µg/mL (≈ 8.24 µM); MIC (Plasmodium falciparum [4]): 3.6 µg/mL (≈ 16.5 µM); MBC (Staphylococcus aureus [6]): 12.5 µg/mL (≈ 57.3 µM); MIC (Staphylococcus aureus [6]): 7.5 µg/mL (≈ 34.4 µM)

Q: With `Cc1ccc([C@@H](C)CCCC(C)(C)O)c(O)c1` as the compound, how does the Activity [1] read?
A: inactive

Q: For `CC(C)=CCC[C@H](C)c1ccc(C)cc1O[C@H]1O[C@H](CO)[C@@H](O)[C@H](O)[C@H]1O`, which Activity [1] is on record?
A: inactive

Q: For `Cc1ccc([C@@H](C)CCCC(C)(C)O)c(O[C@H]2O[C@H](CO)[C@@H](O)[C@H](O)[C@H]2O)c1`, which Activity [1] is on record?
A: inactive

Q: For `Cc1ccc([C@@H](C)CCCC(C)CO)c(O)c1` (some centres not stated), which Activity [1] is on record?
A: inactive

Q: For `Cc1ccc([C@@H](C)CCC(=O)C(C)(C)O)c(O)c1`, which Activity [1] is on record?
A: inactive

Q: For `Cc1ccc([C@@H](C)CCCC(C)(C)O)c(OC(=O)c2ccncc2)c1`, which Activity [1] is on record?
A: inactive

Q: Which Activity [1] does the source give for `Cc1ccc([C@@H](C)CCC[C@@H](C)CO)c(O)c1` here?
A: inactive

Q: With `Cc1ccc([C@@H](C)CCC[C@H](C)C(=O)O)c(O)c1` as the compound, how does the Activity [1] read?
A: inactive
